Measured values as given in ChEMBL document CHEMBL2331482, “Synthesis of some new 2-(3-pyridyl)-4,5-disubstituted thiazoles as potent antimicrobial agents” (2013).
In brackets after ≈: the same amount, converted by molar mass. Activity calls are given as the source filed them. The calls are words filed in the database; no cut-off is given here.

How the values were obtained:
Type in all cases: functional
[1] = system: Staphylococcus epidermidis; test: Antibacterial activity against Staphylococcus epidermidis RCMB 010024 assessed as growth inhibition after 24 hrs by twofold serial dilution method; settings: RCMB 010024, 24 h
Summary of the method: (§1)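 Broth microdilution in Müller–Hinton broth, 96-well plates. Only compounds giving disc-diffusion zones >10 mm were tested. DMF stocks (1000 µg/mL) were diluted twofold to a final 500–0.007 µg/mL, with about 10^6 CFU/mL bacteria. Sealed plates ran 24 h at 37 °C in a humid chamber. MIC was the lowest concentration with no visible turbidity. DMF and uninoculated-medium controls were included.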

Shigella flexneri = test: Antibacterial activity against Shigella flexneri RCMB 0100542 assessed as growth inhibition after 24 hrs by twofold serial dilution method; summary of the method: as §1
Pseudomonas aeruginosa = test: Antibacterial activity against Pseudomonas aeruginosa RCMB 010043 assessed as growth inhibition after 24 hrs by twofold serial dilution method; summary of the method: as §1
Aspergillus clavatus = test: Antifungal activity against Aspergillus clavatus RCMB 02593 assessed as growth inhibition after 48 hrs by twofold serial dilution method; settings: RCMB 02593, 48 h
Summary of the method: (§2)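 Fungi were tested by microdilution in Sabouraud liquid medium. Only compounds with disc-diffusion zones >10 mm went on to this test. DMF stocks (1000 µg/mL) were serially diluted twofold to 500–0.007 µg/mL. Sealed plates were held 48 h at 25 °C in a humid chamber. MIC was the lowest concentration without visible turbidity. DMF and uninoculated-medium controls ran in parallel.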

Enterococcus faecalis = test: Antibacterial activity against Enterococcus faecalis RCMB 010068 assessed as growth inhibition after 24 hrs by twofold serial dilution method; summary of the method: as §1
Bacillus subtilis = test: Antibacterial activity against Bacillus subtilis RCMB 010063 assessed as growth inhibition after 24 hrs by twofold serial dilution method; settings: RCMB 010063, 24 h; summary of the method: as §1
Neisseria gonorrhoeae = test: Antibacterial activity against Neisseria gonorrhoeae RCMB 010076 assessed as growth inhibition after 24 hrs by twofold serial dilution method; summary of the method: as §1
Geotrichum candidum = test: Antifungal activity against Geotricum candidum RCMB 05096 assessed as growth inhibition after 48 hrs by twofold serial dilution method; settings: RCMB 05096, 48 h; summary of the method: as §2
Streptococcus pyogenes = test: Antibacterial activity against Streptococcus pyogenes RCMB 010015 assessed as growth inhibition after 24 hrs by twofold serial dilution method; summary of the method: as §1
Candida albicans = test: Antifungal activity against Candida albicans RCMB 05035 assessed as growth inhibition after 48 hrs by twofold serial dilution method; summary of the method: as §2
Aspergillus fumigatus = test: Antifungal activity against Aspergillus fumigatus RCMB 02564 assessed as growth inhibition after 48 hrs by twofold serial dilution method; settings: RCMB 02564, 48 h; summary of the method: as §2
Talaromyces marneffei = test: Antifungal activity against Penicillium marneffei RCMB 01267 assessed as growth inhibition after 48 hrs by twofold serial dilution method; settings: RCMB 01267, 48 h; summary of the method: as §2
Staphylococcus aureus = test: Antibacterial activity against Staphylococcus aureus RCMB 010027 assessed as growth inhibition after 24 hrs by twofold serial dilution method; settings: RCMB 010027, 24 h; summary of the method: as §1
Proteus vulgaris = test: Antibacterial activity against Proteus vulgaris RCMB 010085 assessed as growth inhibition after 24 hrs by twofold serial dilution method; summary of the method: as §1
Klebsiella pneumoniae = test: Antibacterial activity against Klebsiella pneumoniae RCMB 010093 assessed as growth inhibition after 24 hrs by twofold serial dilution method; summary of the method: as §1

MIC [1]	MIC (Shigella flexneri)	MIC (Pseudomonas aeruginosa)	MIC (Aspergillus clavatus)	MIC (Enterococcus faecalis; RCMB 010068, 24 h)	MIC (Bacillus subtilis)	MIC (Neisseria gonorrhoeae)	MIC (Geotrichum candidum)	MIC (Streptococcus pyogenes)	MIC (Aspergillus fumigatus)	MIC (Talaromyces marneffei)	MIC (Staphylococcus aureus)	MIC (Shigella flexneri; RCMB 0100542, 24 h)	MIC (Neisseria gonorrhoeae; RCMB 010076, 24 h)	MIC (Candida albicans; RCMB 05035, 48 h)	MIC (Proteus vulgaris; RCMB 010085, 24 h)	MIC (Klebsiella pneumoniae; RCMB 010093, 24 h)	SMILES	other results
125 µg/mL (≈ 351 µM)	inactive	inactive	125 µg/mL (≈ 351 µM)	125 µg/mL (≈ 351 µM)	62.5 µg/mL (≈ 175 µM)	inactive	125 µg/mL (≈ 351 µM)	inactive	125 µg/mL (≈ 351 µM)	250 µg/mL (≈ 701 µM)	125 µg/mL (≈ 351 µM)	–	–	–	–	–	Cc1nc(-c2cccnc2)sc1C1=NNC(c2ccc(F)cc2F)C1 (stereo not given)	MIC (Candida albicans): inactive; MIC (Proteus vulgaris): inactive; MIC (Klebsiella pneumoniae): inactive
31.2 µg/mL (≈ 91.3 µM)	inactive	inactive	125 µg/mL (≈ 365 µM)	250 µg/mL (≈ 730 µM)	15.6 µg/mL (≈ 45.7 µM)	inactive	62.5 µg/mL (≈ 183 µM)	inactive	62.5 µg/mL (≈ 183 µM)	62.5 µg/mL (≈ 183 µM)	31.2 µg/mL (≈ 91.3 µM)	–	–	500 µg/mL (≈ 1460 µM)	62.5 µg/mL (≈ 183 µM)	31.2 µg/mL (≈ 91.3 µM)	Cc1nc(-c2cccnc2)sc1C(=O)/C=C/c1ccc(F)cc1F	–
3.9 µg/mL (≈ 11.6 µM)	–	–	31.2 µg/mL (≈ 92.9 µM)	62.5 µg/mL (≈ 186 µM)	1.95 µg/mL (≈ 5.8 µM)	–	7.81 µg/mL (≈ 23.2 µM)	–	15.6 µg/mL (≈ 46.5 µM)	7.81 µg/mL (≈ 23.2 µM)	3.9 µg/mL (≈ 11.6 µM)	7.81 µg/mL (≈ 23.2 µM)	125 µg/mL (≈ 372 µM)	62.5 µg/mL (≈ 186 µM)	7.81 µg/mL (≈ 23.2 µM)	3.9 µg/mL (≈ 11.6 µM)	COc1ccc(/C=C/C(=O)c2sc(-c3cccnc3)nc2C)cc1	MIC (Pseudomonas aeruginosa; RCMB 010043, 24 h): 250 µg/mL (≈ 743 µM); MIC (Streptococcus pyogenes; RCMB 010015, 24 h): 31.2 µg/mL (≈ 92.9 µM)
62.5 µg/mL (≈ 176 µM)	inactive	inactive	125 µg/mL (≈ 352 µM)	125 µg/mL (≈ 352 µM)	62.5 µg/mL (≈ 176 µM)	inactive	125 µg/mL (≈ 352 µM)	inactive	125 µg/mL (≈ 352 µM)	250 µg/mL (≈ 704 µM)	125 µg/mL (≈ 352 µM)	–	–	–	–	–	Cc1nc(-c2cccnc2)sc1C1=NNC(c2ccc(Cl)cc2)C1 (stereo not given)	MIC (Candida albicans): inactive; MIC (Proteus vulgaris): inactive; MIC (Klebsiella pneumoniae): inactive
–	–	–	1.95 µg/mL (≈ 2.11 µM)	–	–	–	0.48 µg/mL (≈ 0.519 µM)	–	0.97 µg/mL (≈ 1.05 µM)	1.95 µg/mL (≈ 2.11 µM)	–	–	–	0.24 µg/mL (≈ 0.26 µM)	–	–	C[C@@H]1[C@H](O)[C@@H](C)/C=C/C=C/C=C/C=C/C=C/C=C/C=C/[C@H](O[C@@H]2O[C@H](C)[C@@H](O)[C@H](N)[C@@H]2O)C[C@@H]2O[C@](O)(C[C@@H](O)C[C@@H](O)[C@H](O)CC[C@@H](O)C[C@@H](O)CC(=O)O[C@H]1C)C[C@H](O)[C@H]2C(=O)O [AMPHOTERICIN B]	–
15.6 µg/mL (≈ 44.6 µM)	–	inactive	62.5 µg/mL (≈ 178 µM)	250 µg/mL (≈ 713 µM)	15.6 µg/mL (≈ 44.6 µM)	–	31.2 µg/mL (≈ 89.2 µM)	inactive	31.2 µg/mL (≈ 89.2 µM)	62.5 µg/mL (≈ 178 µM)	15.6 µg/mL (≈ 44.6 µM)	62.5 µg/mL (≈ 178 µM)	500 µg/mL (≈ 1430 µM)	250 µg/mL (≈ 713 µM)	31.2 µg/mL (≈ 89.2 µM)	62.5 µg/mL (≈ 178 µM)	COc1ccc(C2CC(c3sc(-c4cccnc4)nc3C)=NN2)cc1 (stereo not given)	–
31.2 µg/mL (≈ 91.7 µM)	inactive	inactive	125 µg/mL (≈ 367 µM)	–	31.2 µg/mL (≈ 91.7 µM)	inactive	31.2 µg/mL (≈ 91.7 µM)	inactive	62.5 µg/mL (≈ 183 µM)	62.5 µg/mL (≈ 183 µM)	62.5 µg/mL (≈ 183 µM)	–	–	250 µg/mL (≈ 733 µM)	62.5 µg/mL (≈ 183 µM)	31.2 µg/mL (≈ 91.7 µM)	Cc1nc(-c2cccnc2)sc1C(=O)/C=C/c1ccc(Cl)cc1	MIC (Enterococcus faecalis): inactive

SMILES	MIC [1]	MIC (Shigella flexneri)	MIC (Pseudomonas aeruginosa)	MIC (Aspergillus clavatus)	MIC (Enterococcus faecalis; RCMB 010068, 24 h)	MIC (Bacillus subtilis)	MIC (Neisseria gonorrhoeae)	MIC (Geotrichum candidum)	MIC (Streptococcus pyogenes)	MIC (Aspergillus fumigatus)	MIC (Talaromyces marneffei)	MIC (Staphylococcus aureus)	MIC (Shigella flexneri; RCMB 0100542, 24 h)	MIC (Neisseria gonorrhoeae; RCMB 010076, 24 h)	MIC (Candida albicans; RCMB 05035, 48 h)	MIC (Proteus vulgaris; RCMB 010085, 24 h)	MIC (Klebsiella pneumoniae; RCMB 010093, 24 h)	other results
Cc1csc(-c2cccnc2)n1	0.97 µg/mL (≈ 5.5 µM)	–	–	15.6 µg/mL (≈ 88.7 µM)	31.2 µg/mL (≈ 177 µM)	1.95 µg/mL (≈ 11.1 µM)	–	1.95 µg/mL (≈ 11.1 µM)	–	7.81 µg/mL (≈ 44.3 µM)	3.9 µg/mL (≈ 22.1 µM)	0.97 µg/mL (≈ 5.5 µM)	3.9 µg/mL (≈ 22.1 µM)	62.5 µg/mL (≈ 355 µM)	31.2 µg/mL (≈ 177 µM)	3.9 µg/mL (≈ 22.1 µM)	1.95 µg/mL (≈ 11.1 µM)	MIC (Pseudomonas aeruginosa; RCMB 010043, 24 h): 125 µg/mL (≈ 709 µM); MIC (Streptococcus pyogenes; RCMB 010015, 24 h): 15.6 µg/mL (≈ 88.7 µM)
